pIC50: −log10 of the molar value. Converted amounts (≈) assume the structure as drawn.
Tests used:
Escherichia coli [1] = test: Antimicrobial activity against Escherichia coli after 24 hrs by micro-dilution susceptibility method
Bacillus subtilis [2] = test: Antimicrobial activity against Bacillus subtilis after 24 hrs by micro-dilution susceptibility method; assay type: functional
Summary of the method: (§1)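 Broth microdilution in Müller-Hinton broth against S. aureus IFO 3060, B. subtilis IFO 3007, E. coli IFO 3301 and P. aeruginosa IFO 3448. These are the same standard strains used in the disc-diffusion primary screen. Compounds were solubilized in DMSO. MIC recorded as the minimal inhibitory concentration.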

Staphylococcus aureus [3] = test: Antimicrobial activity against Staphylococcus aureus after 24 hrs by micro-dilution susceptibility method; assay type: functional; summary of the method: as §1
Pseudomonas aeruginosa = test: Antimicrobial activity against Pseudomonas aeruginosa at 200 ug after 24 hrs by agar disc diffusion method; assay type: functional; conditions: read-out: DIZ
Escherichia coli [4] = test: Antimicrobial activity against Escherichia coli at 200 ug after 24 hrs by agar disc diffusion method; assay type: functional; conditions: read-out: DIZ
Micrococcus luteus = test: Antimicrobial activity against Micrococcus luteus at 200 ug after 24 hrs by agar disc diffusion method; assay type: functional; conditions: read-out: DIZ
Bacillus subtilis [5] = test: Antimicrobial activity against Bacillus subtilis at 200 ug after 24 hrs by agar disc diffusion method; assay type: functional; conditions: read-out: DIZ
Dihydrofolate reductase = biological target: T1, Dihydrofolate reductase (Bos taurus, UniProt P00376); test: Inhibition of bovine DHFR after 2 mins by spectrophotometry
T1 sequence (P00376 whole entry): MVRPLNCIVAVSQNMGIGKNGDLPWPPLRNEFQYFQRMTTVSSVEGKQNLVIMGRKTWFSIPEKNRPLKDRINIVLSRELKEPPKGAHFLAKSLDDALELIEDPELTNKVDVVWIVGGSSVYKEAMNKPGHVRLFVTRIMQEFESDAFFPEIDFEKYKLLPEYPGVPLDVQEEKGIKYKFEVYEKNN

Staphylococcus aureus [6] = test: Antimicrobial activity against Staphylococcus aureus at 200 ug after 24 hrs by agar disc diffusion method; assay type: functional; conditions: read-out: DIZ
T47D = test: Cytotoxicity against human T47D cells at 10 uM after 48 hrs by coulter counter analysis; assay type: functional; conditions: read-out: GI
Hs-578T = test: Cytotoxicity against human Hs578T cells at 10 uM after 48 hrs by coulter counter analysis; assay type: functional; conditions: read-out: GI
MCF7 = test: Cytotoxicity against human MCF7 cells at 10 uM after 48 hrs by coulter counter analysis; assay type: functional; conditions: MCF7, 48 h, read-out: GI
MDA-MB-231 = test: Cytotoxicity against human MDA-MB-231 cells at 10 uM after 48 hrs by coulter counter analysis; assay type: functional; conditions: MDA-MB-231, 48 h, read-out: GI
PC-3 = test: Cytotoxicity against human PC3 cells at 10 uM after 48 hrs by coulter counter analysis; assay type: functional; conditions: PC-3, 48 h, read-out: GI
UO-31 = test: Cytotoxicity against human UO31 cells at 10 uM after 48 hrs by coulter counter analysis; assay type: functional; conditions: UO-31, 48 h, read-out: GI
RXF 393 = test: Cytotoxicity against human RXF393 cells at 10 uM after 48 hrs by coulter counter analysis; assay type: functional; conditions: RXF 393, 48 h, read-out: GI
SN12C = test: Cytotoxicity against human SN12C cells at 10 uM after 48 hrs by coulter counter analysis; assay type: functional; conditions: read-out: GI
A498 = test: Cytotoxicity against human A498 cells at 10 uM after 48 hrs by coulter counter analysis; assay type: functional; conditions: A498, 48 h, read-out: GI
CAKI-1 = test: Cytotoxicity against human Caki1 cells at 10 uM after 48 hrs by coulter counter analysis; assay type: functional; conditions: CAKI-1, 48 h, read-out: GI
[7] = Cytotoxicity against human NCI-ADR-RES cells at 10 uM after 48 hrs by coulter counter analysis; assay type: functional; conditions: read-out: GI
OVCAR-4 = test: Cytotoxicity against human OVCAR4 cells at 10 uM after 48 hrs by coulter counter analysis; assay type: functional; conditions: OVCAR-4, 48 h, read-out: GI
UACC-62 = test: Cytotoxicity against human UACC62 cells at 10 uM after 48 hrs by coulter counter analysis; assay type: functional; conditions: UACC-62, 48 h, read-out: GI
IGROV-1 = test: Cytotoxicity against human IGROV1 cells at 10 uM after 48 hrs by coulter counter analysis; assay type: functional; conditions: IGROV-1, 48 h, read-out: GI
SK-MEL-5 = test: Cytotoxicity against human SK-MEL-5 cells at 10 uM after 48 hrs by coulter counter analysis; assay type: functional; conditions: SK-MEL-5, 48 h, read-out: GI
Malme-3M = test: Cytotoxicity against human MALME-3M cells at 10 uM after 48 hrs by coulter counter analysis; assay type: functional; conditions: read-out: GI
MDA-MB-435 = test: Cytotoxicity against human MDA-MB-435 cells at 10 uM after 48 hrs by coulter counter analysis; assay type: functional; conditions: MDA-MB-435, 48 h, read-out: GI
SNB-75 = test: Cytotoxicity against human SNB75 cells at 10 uM after 48 hrs by coulter counter analysis; assay type: functional; conditions: SNB-75, 48 h, read-out: GI
LOX IMVI = test: Cytotoxicity against human LOXIMVI cells at 10 uM after 48 hrs by coulter counter analysis; assay type: functional; conditions: read-out: GI
SNB-19 = test: Cytotoxicity against human SNB19 cells at 10 uM after 48 hrs by coulter counter analysis; assay type: functional; conditions: SNB-19, 48 h, read-out: GI
NCI-H522 = test: Cytotoxicity against human NCI-H522 cells at 10 uM after 48 hrs by coulter counter analysis; assay type: functional; conditions: NCI-H522, 48 h, read-out: GI
SF-295 = test: Cytotoxicity against human SF295 cells at 10 uM after 48 hrs by coulter counter analysis; assay type: functional; conditions: SF-295, 48 h, read-out: GI
NCI-H23 = test: Cytotoxicity against human NCI-H23 cells at 10 uM after 48 hrs by coulter counter analysis; assay type: functional; conditions: NCI-H23, 48 h, read-out: GI
[8] = Cytotoxicity against human EKVX cells at 10 uM after 48 hrs by coulter counter analysis; assay type: functional; conditions: read-out: GI
NCI-H226 = test: Cytotoxicity against human NCI-H226 cells at 10 uM after 48 hrs by coulter counter analysis; assay type: functional; conditions: NCI-H226, 48 h, read-out: GI
A549 = test: Cytotoxicity against human A549/ATCC cells at 10 uM after 48 hrs by coulter counter analysis; assay type: functional; conditions: A549, 48 h, read-out: GI
RPMI-8226 = test: Cytotoxicity against human RPMI8226 cells at 10 uM after 48 hrs by coulter counter analysis; assay type: functional; conditions: RPMI-8226, 48 h, read-out: GI
SR = test: Cytotoxicity against human SR cells at 10 uM after 48 hrs by coulter counter analysis; assay type: functional; conditions: read-out: GI
MOLT-4 = test: Cytotoxicity against human MOLT4 cells at 10 uM after 48 hrs by coulter counter analysis; assay type: functional; conditions: MOLT-4, 48 h, read-out: GI
CCRF-CEM = test: Cytotoxicity against human CCRF-CEM cells at 10 uM after 48 hrs by coulter counter analysis; assay type: functional; conditions: read-out: GI
HL-60(TB) = test: Cytotoxicity against human HL-60(TB) cells at 10 uM after 48 hrs by coulter counter analysis; assay type: functional; conditions: HL-60, 48 h, read-out: GI

SMILES | MIC (Bacillus subtilis [2]) [µg/mL] | MIC (Staphylococcus aureus [3]) [µg/mL] | zone of inhibition at 200 µg/disc (Pseudomonas aeruginosa) [mm] | zone of inhibition at 200 µg/disc (Escherichia coli [4]) [mm] | zone of inhibition at 200 µg/disc (Micrococcus luteus) [mm] | zone of inhibition at 200 µg/disc (Bacillus subtilis [5]) [mm] | pIC50 (Dihydrofolate reductase) | zone of inhibition at 200 µg/disc (Staphylococcus aureus [6]) [mm] | inhibition of growth at 10 µM (T47D) [%] | inhibition of growth at 10 µM (Hs-578T) [%] | inhibition of growth at 10 µM (MCF7) [%] | inhibition of growth at 10 µM (MDA-MB-231) [%] | inhibition of growth at 10 µM (PC-3) [%] | inhibition of growth at 10 µM (UO-31) [%] | inhibition of growth at 10 µM (RXF 393) [%] | inhibition of growth at 10 µM (SN12C) [%] | inhibition of growth at 10 µM (A498) [%] | inhibition of growth at 10 µM (CAKI-1) [%] | inhibition of growth at 10 µM [7] [%] | inhibition of growth at 10 µM (OVCAR-4) [%] | also measured
CCOC(=O)c1nc(N)sc1Sc1nc2ccc(Cl)cc2c(=O)n1Cc1ccccc1 | 2 (≈ 4.23 µM) | 4 (≈ 8.46 µM) | 8 | 20 | 14 | 22 | 6.00 | 20 | – | – | – | – | – | – | – | – | – | – | – | – | MIC (Escherichia coli [1]): 4 µg/mL (≈ 8.46 µM)
Cc1ccc2nc(Sc3ncccc3C(=O)O)n(-c3ccccc3)c(=O)c2c1 | 4 (≈ 10.3 µM) | 4 (≈ 10.3 µM) | 12 | 16 | 14 | 22 | 5.10 | 20 | < 10 | < 10 | < 10 | < 10 | 11.7 | 12.1 | < 10 | < 10 | < 10 | 13.1 | < 10 | < 10 | inhibition of growth at 10 µM (UACC-62): < 10%; inhibition of growth at 10 µM (IGROV-1): < 10%; inhibition of growth at 10 µM (SK-MEL-5): < 10%; inhibition of growth at 10 µM (Malme-3M): < 10%; inhibition of growth at 10 µM (MDA-MB-435): < 10%; inhibition of growth at 10 µM (SNB-75): < 10%; inhibition of growth at 10 µM (LOX IMVI): < 10%; inhibition of growth at 10 µM (SNB-19): < 10%; inhibition of growth at 10 µM (NCI-H522): < 10%; inhibition of growth at 10 µM (SF-295): < 10%; inhibition of growth at 10 µM (NCI-H23): < 10%; inhibition of growth at 10 µM [8]: < 10%; inhibition of growth at 10 µM (NCI-H226): < 10%; inhibition of growth at 10 µM (A549): < 10%; inhibition of growth at 10 µM (RPMI-8226): 10.4%; inhibition of growth at 10 µM (SR): < 10%; inhibition of growth at 10 µM (MOLT-4): < 10%; inhibition of growth at 10 µM (CCRF-CEM): < 10%; inhibition of growth at 10 µM (HL-60(TB)): < 10%
Nc1ncc(Sc2nc3ccc(Cl)cc3c(=O)n2-c2ccccc2)s1 | 4 (≈ 10.3 µM) | 8 (≈ 20.7 µM) | 8 | 8 | 14 | 22 | 5.40 | 18 | 19.1 | < 10 | 19 | 21.5 | 10.2 | < 10 | < 10 | < 10 | < 10 | 24.1 | < 10 | < 10 | inhibition of growth at 10 µM (UACC-62): < 10%; inhibition of growth at 10 µM (IGROV-1): < 10%; inhibition of growth at 10 µM (SK-MEL-5): < 10%; inhibition of growth at 10 µM (Malme-3M): < 10%; inhibition of growth at 10 µM (MDA-MB-435): < 10%; inhibition of growth at 10 µM (SNB-75): < 10%; inhibition of growth at 10 µM (LOX IMVI): 11.2%; inhibition of growth at 10 µM (SNB-19): < 10%; inhibition of growth at 10 µM (NCI-H522): 14%; inhibition of growth at 10 µM (SF-295): < 10%; inhibition of growth at 10 µM (NCI-H23): 10.9%; inhibition of growth at 10 µM [8]: 12.9%; inhibition of growth at 10 µM (NCI-H226): 25.7%; inhibition of growth at 10 µM (A549): < 10%; inhibition of growth at 10 µM (RPMI-8226): < 10%; inhibition of growth at 10 µM (SR): 29.1%; inhibition of growth at 10 µM (MOLT-4): < 10%; inhibition of growth at 10 µM (CCRF-CEM): < 10%; inhibition of growth at 10 µM (HL-60(TB)): < 10%
